Consider three molecules from ChEMBL document CHEMBL1138520, “Molecular and conformational determinants of pituitary adenylate cyclase-activating polypeptide (PACAP) for activation of the PAC1 receptor” (J Med Chem, 2009).

Active and inactive are the calls of the source. The calls are words filed in the database; no cut-off is given here.

Experiment [1] deals with T1, Pituitary adenylate cyclase-activating polypeptide type I receptor (Homo sapiens, UniProt P41586). In words: Displacement of [125I]Ac-PACAP27 from human recombinant PAC1 receptor expressed in CHO cells by gamma- counter. The experiment is classed as cell-based.
Target sequence in this assay (P41586 whole entry): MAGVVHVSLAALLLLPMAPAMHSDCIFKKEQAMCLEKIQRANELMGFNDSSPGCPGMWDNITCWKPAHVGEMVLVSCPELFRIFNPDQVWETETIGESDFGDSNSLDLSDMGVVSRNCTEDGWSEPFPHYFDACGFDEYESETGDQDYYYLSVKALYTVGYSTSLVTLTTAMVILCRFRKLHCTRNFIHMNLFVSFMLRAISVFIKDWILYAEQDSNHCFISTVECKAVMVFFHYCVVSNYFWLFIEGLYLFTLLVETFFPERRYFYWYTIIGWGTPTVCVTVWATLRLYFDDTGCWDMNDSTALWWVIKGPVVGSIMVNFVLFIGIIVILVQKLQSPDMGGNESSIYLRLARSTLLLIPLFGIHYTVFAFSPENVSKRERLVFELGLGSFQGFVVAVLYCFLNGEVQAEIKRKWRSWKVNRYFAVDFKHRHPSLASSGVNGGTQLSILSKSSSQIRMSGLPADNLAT
For experiment [2], the target named is T1, Pituitary adenylate cyclase-activating polypeptide type I receptor. In words: Antagonist activity at human recombinant PAC1 receptor expressed in CHO cells assessed as reduction in PACAP38-induced calcium mobilization at 10 uM by FLIPR assay. The experiment is classed as functional, cell-based. The gist of the method: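 Fluo-4-loaded CHO cells stably expressing human PAC1 were exposed for 15 min to 10^-5 M peptide before reading. They were then challenged with 10^-6 M PACAP38, and the reduction in fluorescence calcium response was recorded (ex 480/em 525 nm, 150 s).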
Target sequence in this assay (P41586 21-468 limits assumed): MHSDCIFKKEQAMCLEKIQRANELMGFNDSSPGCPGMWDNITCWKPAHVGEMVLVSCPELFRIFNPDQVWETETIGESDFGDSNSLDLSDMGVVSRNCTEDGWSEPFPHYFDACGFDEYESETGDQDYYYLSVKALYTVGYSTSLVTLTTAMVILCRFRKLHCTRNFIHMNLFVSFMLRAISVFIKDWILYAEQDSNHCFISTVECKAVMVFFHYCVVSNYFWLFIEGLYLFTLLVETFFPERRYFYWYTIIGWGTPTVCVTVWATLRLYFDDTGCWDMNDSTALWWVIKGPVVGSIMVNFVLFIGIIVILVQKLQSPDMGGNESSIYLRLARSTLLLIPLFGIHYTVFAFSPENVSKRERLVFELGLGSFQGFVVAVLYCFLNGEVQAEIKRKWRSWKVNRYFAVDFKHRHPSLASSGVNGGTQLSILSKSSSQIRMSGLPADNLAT

The target is the same in experiment [3]. As to the kind of experiment: Agonist activity at human recombinant PAC1 receptor expressed in CHO cells assessed as PACAP38-induced calcium mobilization at 1 uM by FLIPR assay relative to PACAP38. The experiment is classed as functional, cell-based.
Target sequence in this assay (P41586 21-468 limits assumed): as above
For experiment [4] the target is unchanged. As to the kind of experiment: Agonist activity at human recombinant PAC1 receptor expressed in CHO cells assessed as PACAP38-induced calcium mobilization at 1 uM by FLIPR assay. The experiment is classed as functional, cell-based.
Target sequence in this assay (P41586 whole entry): as the sequence (P41586 whole entry) above
Experiment [5] shares this target. As to the kind of experiment: Antagonist activity at human recombinant PAC1 receptor expressed in CHO cells assessed as reduction in PACAP38-induced calcium mobilization by FLIPR assay. Format: functional, cell-based. The conditions noted are these: read-out: pA2 (converted). The gist of the method:
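PAC1-CHO cells were loaded with fluo-4 and preincubated 15 min with antagonist at 0.1, 1 or 10 µM. PACAP38 concentration-response curves for calcium mobilization were then recorded. pA2 was estimated by Schild plot from concentration ratios; 4-10 independent assays in duplicate.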
Target sequence in this assay (P41586 whole entry): as above

For `CC[C@H](C)[C@H](NC(=O)CN(C)C(=O)[C@H](CC(=O)O)NC(=O)[C@H](CO)NC(=O)[C@@H](N)Cc1cnc[nH]1)C(=O)N[C@@H](Cc1ccccc1)C(=O)N[C@H](C(=O)N[C@@H](CC(=O)O)C(=O)N[C@@H](CO)C(=O)N[C@@H](Cc1ccc(O)cc1)C(=O)N[C@@H](CO)C(=O)N[C@@H](CCCNC(=N)N)C(=O)N[C@@H](Cc1ccc(O)cc1)C(=O)N[C@@H](CCCNC(=N)N)C(=O)N[C@@H](CCCCN)C(=O)N[C@@H](CCC(N)=O)C(=O)N[C@@H](CCSC)C(=O)N[C@@H](C)C(=O)N[C@H](C(=O)N[C@@H](CCCCN)C(=O)N[C@@H](CCCCN)C(=O)N[C@@H](Cc1ccc(O)cc1)C(=O)N[C@@H](CC(C)C)C(=O)N[C@@H](C)C(=O)N[C@@H](C)C(=O)N[C@H](C(=O)N[C@@H](CC(C)C)C(N)=O)C(C)C)C(C)C)[C@@H](C)O`, the IC50 in experiment [1] was found to be 308 nM. The result in experiment [2] was inactive. Further, the Emax entry in experiment [3] was “inactive”. Further, the EC50 entry in experiment [4] was “Not Active”.

In the case of `CC[C@H](C)[C@@H](C(=O)N[C@@H](Cc1ccccc1)C(=O)N[C@H](C(=O)N[C@@H](CC(=O)O)C(=O)N[C@@H](CO)C(=O)N[C@@H](Cc1ccc(O)cc1)C(=O)N[C@@H](CO)C(=O)N[C@@H](CCCNC(=N)N)C(=O)N[C@@H](Cc1ccc(O)cc1)C(=O)N[C@@H](CCCNC(=N)N)C(=O)N[C@@H](CCCCN)C(=O)N[C@@H](CCC(N)=O)C(=O)N[C@@H](CCSC)C(=O)N[C@@H](C)C(=O)N[C@H](C(=O)N[C@@H](CCCCN)C(=O)N[C@@H](CCCCN)C(=O)N[C@@H](Cc1ccc(O)cc1)C(=O)N[C@@H](CC(C)C)C(=O)N[C@@H](C)C(=O)N[C@@H](C)C(=O)N[C@H](C(=O)N[C@@H](CC(C)C)C(=O)NCC(=O)N[C@@H](CCCCN)C(=O)N[C@@H](CCCNC(=N)N)C(=O)N[C@@H](Cc1ccc(O)cc1)C(=O)N[C@@H](CCCCN)C(=O)N[C@@H](CCC(N)=O)C(=O)N[C@@H](CCCNC(=N)N)C(=O)N[C@H](C(=O)N[C@@H](CCCCN)C(=O)N[C@@H](CC(N)=O)C(=O)N[C@@H](CCCCN)C(N)=O)C(C)C)C(C)C)C(C)C)[C@@H](C)O)N(C)C(=O)CNC(=O)[C@H](CC(=O)O)NC(=O)[C@H](CO)NC(=O)[C@@H](N)Cc1cnc[nH]1`, the Kb in experiment [5] is 52.5 nM. In experiment [1], the IC50 amounted to 158 nM. The Emax result in experiment [3] was “inactive”. Further, the EC50 result in experiment [4] is “Not Active”.

For the molecule `CC[C@H](C)[C@H](NC(=O)CN(C)C(=O)[C@H](CC(=O)O)NC(=O)[C@H](CO)NC(=O)[C@@H](N)Cc1cnc[nH]1)C(=O)N[C@@H](Cc1ccccc1)C(=O)N[C@H](C(=O)N[C@@H](CC(=O)O)C(=O)N[C@@H](CO)C(=O)N[C@@H](Cc1ccc(O)cc1)C(=O)N[C@@H](CO)C(=O)N[C@@H](CCCNC(=N)N)C(=O)N[C@@H](Cc1ccc(O)cc1)C(=O)N[C@@H](CCCNC(=N)N)C(=O)N[C@@H](CCCCN)C(=O)N[C@@H](CCC(N)=O)C(=O)N[C@@H](CCSC)C(=O)N[C@@H](C)C(=O)N[C@H](C(=O)N[C@@H](CCCCN)C(=O)N[C@@H](CCCCN)C(=O)N[C@@H](Cc1ccc(O)cc1)C(=O)N[C@@H](CC(C)C)C(=O)N[C@@H](C)C(=O)N[C@@H](C)C(=O)N[C@H](C(=O)N[C@@H](CC(C)C)C(=O)NCC(=O)N[C@@H](CCCCN)C(=O)N[C@@H](CCCNC(=N)N)C(=O)N[C@@H](Cc1ccc(O)cc1)C(=O)N[C@@H](CCCCN)C(=O)N[C@@H](CCC(N)=O)C(=O)N[C@@H](CCCNC(=N)N)C(=O)N[C@H](C(=O)N[C@@H](CCCCN)C(=O)N[C@@H](CC(N)=O)C(=O)N[C@@H](CCCCN)C(N)=O)C(C)C)C(C)C)C(C)C)[C@@H](C)O`, the Kb in experiment [5] was 4.07 nM. In experiment [1], the IC50 amounted to 97 nM. In addition, in experiment [3], the Emax entry was “inactive”. The EC50 entry in experiment [4] was “Not Active”.
